{"data": "Measurements gathered from unrelated publications", "action": "inhibitor", "MET": "Hepatocyte growth factor receptor (MET, Homo sapiens, UniProt P08581)", "note": "Each line is one published result; the experiments were not run side by side."}
{"Structure (SMILES)": "CN(C)C1CCN(CC#Cc2nn(C3CCCC3)c3nc(NCc4ccccc4)ncc23)C1 (stereo not shown)", "target": "MET", "read-out": "enzyme activity", "technique": "FRET", "tested at": "10 µM", "inhibition": "72%"}
{"Structure (SMILES)": "CN1CC(Oc2cnc(C#N)cc2-c2ccn3nc(NC(=O)C4CC4)cc3c2)C1", "target": "MET", "read-out": "enzyme activity", "tested at": "1 µM", "inhibition": "-19%"}
{"Structure (SMILES)": "COc1cc2ncnc(Nc3ccc(Oc4ccccc4)c(C)c3C)c2cc1OC", "target": "MET", "read-out": "enzyme activity", "tested at": "1 µM", "inhibition": "8%"}
{"Structure (SMILES)": "CSc1nc(C)c(-c2ccnc(Nc3ccc(N4CCOCC4)cc3)c2)[nH]1", "target": "MET", "read-out": "cell-free assay", "tested at": "10 µM", "inhibition": "28.2%"}
{"Structure (SMILES)": "COc1cc2ncnc(Nc3ccc(Oc4ccccc4)cc3C)c2cc1OC", "target": "MET", "read-out": "enzyme activity", "tested at": "1 µM", "inhibition": "-1%"}
{"Structure (SMILES)": "O=C(CSc1nc2nccnc2c(=O)n1CCc1ccccc1)Nc1nccs1", "target": "MET", "read-out": "enzyme activity", "tested at": "10 µM", "inhibition": "-2%"}
{"Structure (SMILES)": "CNC(=O)c1cc2c(Oc3ccc(NC(=O)C4(C(=O)Nc5ccc(F)cc5)CC4)cc3)ccnc2cc1OC", "target": "Hepatocyte growth factor receptor (MET, Homo sapiens, UniProt P08581, Y1230C)", "read-out": "enzyme activity", "technique": "radiometric", "tested at": "1 µM", "inhibition": "100%"}
{"Structure (SMILES)": "CNC(=O)c1cc(Oc2ccc(NC(=O)Nc3ccc(Cl)c(C(F)(F)F)c3)cc2)ccn1", "target": "MET", "read-out": "enzyme activity", "tested at": "10 µM", "inhibition": "-13%"}
{"Structure (SMILES)": "CCCS(=O)(=O)Nc1ccc(F)c(C(=O)c2c[nH]c3ncc(-c4ccc(Cl)cc4)cc23)c1F", "target": "MET", "read-out": "enzyme activity", "tested at": "1 µM", "inhibition": "< 20%"}
{"Structure (SMILES)": "CC/C(=N\\NC(=O)NCc1cccc(O)c1)c1ccc(O)c(C)c1O", "target": "MET", "read-out": "enzyme activity", "tested at": "0.1 µM", "inhibition": "1.1%"}
